The source of these data is the array DNA melting data of Ke et al. (doi:10.1101/2024.01.08.574731).

The nature of data set [1]: melting temperature; fluorescence melt of hairpins on a sequencing array, two-state fit, raised by 9.35 °C to match UV melts. The conditions noted are these: sodium 0.088 M. The gist of the method: (§1)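 In 50 mM Na-HEPES pH 8.0 containing 25 mM NaCl, hairpins from the library on a sequenced MiSeq flow cell were imaged for Cy3 fluorescence at 2.5 °C steps up to 60 °C, with Cy3 and quencher oligos annealed. After normalisation to pre-quench Cy3 and to control constructs, two-state fits with bootstrapping gave melting temperature and folding enthalpy. Four replicates were combined by inverse-variance weighting, and fitted temperatures were shifted up by 9.35 °C to match UV melts.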

The nature of data set [2]: folding enthalpy; higher = less favourable; fluorescence melt of hairpins on a sequencing array, two-state fit. Particulars: sodium 0.088 M. The gist of the method:
as §1

For the sequence GCAGTACCGAAAGGTTGC (((..(((....)))))), in data set [1], the Tm was 43.3 °C. Moreover, the folding enthalpy in data set [2] was -20.4 kcal/mol.

Take GCAGTAGGAAACCACTGC (((((.(....).))))): the Tm in data set [1] stood at 48.2 °C. Besides, in data set [2], the folding enthalpy was -29.2 kcal/mol.

GCAGTAGGAAACTACCAC (..((((....))))..): the Tm in data set [1] was 19.6 °C. Further, in data set [2], the folding enthalpy is -6.77 kcal/mol.

As to GCAGTATCGAAAGATTGC (((..(((....)))))), the Tm in data set [1] was 34.9 °C. Also, the folding enthalpy in data set [2] was -20.5 kcal/mol.

Turning to GCAGTCGAAAGACCGTGC ((((((....)))..))), the Tm in data set [1] came out at 38.1 °C. In addition, the folding enthalpy in data set [2] was -16.8 kcal/mol.

Regarding GCAGTCGAAAGACGCTGC ((((((....)))..))), the Tm in data set [1] is 55.6 °C. The folding enthalpy in data set [2] is -21.6 kcal/mol.

Regarding GCAGTCGAAAGACTATGC ((((((....)))..))), the Tm in data set [1] came to 46.2 °C. For the same sequence, the folding enthalpy in data set [2] was -17.8 kcal/mol.

Regarding GCAGTCGAAAGACTCTGC ((((((....)))..))), the Tm in data set [1] is 41.8 °C. Moreover, the folding enthalpy in data set [2] was -16.1 kcal/mol.

With GCAGTCGGAAACGACCAC (..((((....))))..), in data set [1], the Tm turned out to be 32 °C. For the same sequence, in data set [2], the folding enthalpy is -8.16 kcal/mol.

On to GCAGTCGGAAACGACTAC (.(((((....))))).), for which the Tm in data set [1] came to 41.7 °C. Also, the folding enthalpy in data set [2] was -13.4 kcal/mol.

Regarding GCAGTCGGAAACGGTTGC (((..((....))..))), the Tm in data set [1] was 42.4 °C. In addition, the folding enthalpy in data set [2] was -25.8 kcal/mol.

Take GCAGTGCCGAAAGGCTGC (((..(((....)))))): in data set [1], the Tm turned out to be 49.8 °C. Also, the folding enthalpy in data set [2] was -14.8 kcal/mol.

Consider GCAGTGCGAAAGCACAGC ((.((((....)))).)), for which the Tm in data set [1] came to 68.2 °C. Besides, the folding enthalpy in data set [2] was -17.1 kcal/mol.

For GCAGTGCGAAAGCGTTGC (((..((....))..))), in data set [1], the Tm amounted to 56.2 °C. The folding enthalpy in data set [2] was -17.7 kcal/mol.

In the case of GCAGTGCGAAAGCTCAGC ((.(.((....)).).)), the Tm in data set [1] worked out at 49.2 °C. Also, the folding enthalpy in data set [2] is -14.7 kcal/mol.

GCAGTGGGAAACCATTGC (((.(((....))).))): in data set [1], the Tm was found to be 50.1 °C. The folding enthalpy in data set [2] is -25.6 kcal/mol.

As for GCAGTTCGAAAGAATGC (((.(((....)))))), the Tm in data set [1] came to 41.2 °C. Further, the folding enthalpy in data set [2] was -21.4 kcal/mol.

As to GCAGTTGGAAACAACCGC ((.((((....)))).)), the Tm in data set [1] turned out to be 44.1 °C. In addition, the folding enthalpy in data set [2] is -23.6 kcal/mol.

Consider GCATAAACGAAAGTTTGC (((..(((....)))))), for which, in data set [1], the Tm was determined as 37.4 °C. The folding enthalpy in data set [2] was -18.5 kcal/mol.

Regarding GCATAAGGAAACCTATGC (((((.(....).))))), the Tm in data set [1] was found to be 39.2 °C. Besides, the folding enthalpy in data set [2] is -27.1 kcal/mol.

For the sequence GCATAAGGAAACTTACGC ((.((((....)))).)), the Tm in data set [1] turned out to be 31.6 °C. Also, the folding enthalpy in data set [2] is -21.7 kcal/mol.

GCATACGAAAGTACGTGC ((((((....)))..))): the Tm in data set [1] stood at 34.4 °C. In data set [2], the folding enthalpy is -18.1 kcal/mol.

For the sequence GCATACGAAAGTATCTGC ((((((....)))..))), the Tm in data set [1] was 37.9 °C. Moreover, the folding enthalpy in data set [2] was -15.5 kcal/mol.

As to GCATACGAAAGTATTGC ((((((....))).))), in data set [1], the Tm was found to be 45.7 °C. Moreover, in data set [2], the folding enthalpy is -25.1 kcal/mol.

For GCATACTCGAAAGAGTGC (((..(((....)))))), the Tm in data set [1] came to 39 °C. The folding enthalpy in data set [2] was -16.8 kcal/mol.

For the sequence GCATAGCGAAAGCACTGC (((..((....))..))), in data set [1], the Tm was 39.6 °C. Besides, in data set [2], the folding enthalpy is -13.9 kcal/mol.

As to GCATAGCGAAAGCGATGC ((((.((....)).)))), the Tm in data set [1] came out at 66.1 °C. For the same sequence, the folding enthalpy in data set [2] was -30.9 kcal/mol.

As to GCATAGCGAAAGCTCTGC (((.(((....))).))), in data set [1], the Tm amounted to 49.4 °C. Moreover, in data set [2], the folding enthalpy was -45.2 kcal/mol.

In the case of GCATAGCGAAAGCTGCGC ((..(((....)))..)), the Tm in data set [1] worked out at 61.3 °C. Further, the folding enthalpy in data set [2] was -21 kcal/mol.

For GCATAGCGAAAGCTGTGC (((.(((....))).))), the Tm in data set [1] was 59.9 °C. For the same sequence, the folding enthalpy in data set [2] is -50.8 kcal/mol.
